The list is a sample of the results.
Apaf1 activ = activates human Apaf-1 apoptosome; AID 489031; 330,000 compounds, 0.31% hits; Apaf-1 apoptosome caspase-3 activation, DEVD-Rh110 fluorescence; stronger effect = lower value; activity change, negative = activation, % at 20 µM;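 active = activity change at or below -40% at 20 µM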
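Assay system – biochemical Apaf-1 apoptosome reconstitution · Medium – 20 mM HEPES buffer, pH 7.5, containing CHAPS and BSA · Incubation – 30 min preincubation, 50 min reaction, room temperature · Measured by – Caspase-3-released Rh110 fluorescence, 540 nm emission, 480 nm excitation · Read-out – Caspase-3 cleavage activity downstream of Apaf-1 activation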
Rh110 interf act = Rh110 signal interference in Apaf-1 activator counter-screen | shares compounds with Apaf1 activ | Rh110 fluorescence interference, quenched caspase reaction, Ex480/Em540 | fluorescence interference (activity change), % at 20 µM, hits read low | 980 tested, under 10 active | AID 504616;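 active = mean activity change at or below -40% when tested at 20 µM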
Apaf-1 act conf2 = confirmation of human Apaf-1 activators. activity change, negative = activation, % at 20 µM. 980 compounds, 5% hits. shares compounds with Apaf1 activ. AID 504617. reconstituted apoptosome caspase-3 activity, DEVD-Rh110 fluorescence; stronger effect = lower value;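 active = mean activity change at or below -40%, meaning activation of 40% or more, at 20 µM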
The depositor's hits bear a star; nt = not tested or not shown.

SMILES	Apaf1 activ	Rh110 interf act	Apaf-1 act conf2
CCN(CC)CCN(C(=O)c1ccc2c(c1)CCCC2)c1nc2ccc(OC)cc2s1	61.2	nt	nt
O=C(NCCCN1CCCCCC1)c1cc2c(=O)oc3ccccc3c2s1	40.5	nt	nt
O=C(O)c1cccc(CN2C(=O)CSC2=O)c1	-52.2*	0.3	8.0
C#CCOCCOCCOCCNc1nc(N2CCN(C(=O)[C@H](CCCN=C(N)N)n3cc(C(N)[C@@H](C)CC)nn3)CC2)nc(N2CCN(C(=O)[C@H](CCCCN)n3cc([C@@H](N)[C@H](C)CC)nn3)CC2)n1 (stereo partly specified)	49.9	nt	nt
O=C1CC(N2CCN(C3CCc4ccccc4C3)CC2)C(=O)N1c1ccccc1 (stereo unspecified)	-43.1*	13.3	18.0
CCCN(CC(=O)Nc1ccccc1C)C(=O)c1sc2ccccc2c1Cl	60.6	nt	nt
Cc1ccc(CN2CC(C(=O)N3CCN(S(=O)(=O)c4ccc(C)cc4C)CC3)CC2=O)cc1 (stereo unspecified)	48.4	nt	nt
COC(=O)CCC(=O)OC1(C)C(=O)C=C2C=C(C3CC3)N(CC(C)C)C=C2C1=O (stereo unspecified)	53.3	nt	nt
Cc1ccc(O)c(CNc2cccc3cccnc23)c1	93.4	nt	nt
COc1ccc(NC(=O)CN2CCC(C)CC2)cc1	-51.9*	-0.6	3.2
CC[C@H](C)Cc1cn([C@@H](CCCCN)C(=O)NCCCCCCCCCCC(=O)N2CCNCC2)nn1	45.6	nt	nt
O=C1OC(Nc2cc(Br)cc3cccnc23)c2ccccc21 (stereo unspecified)	96.8	nt	nt
CN1/C(=C\C(=O)COC(=O)c2ccc([N+](=O)[O-])o2)C(C)(C)c2ccccc21	56.2	nt	nt
COC(=O)c1c(C(C)=O)c(C)n(C)c1C	-343.1*	-1.3	10.9
COc1ccc(NC(=S)Nc2ccc3nsnc3c2)cc1	96.5	nt	nt
CCCCCCCNC(=O)C1(CC2CC(c3ccc(Cl)cc3)=NO2)CCNCC1 (stereo unspecified)	41.0	nt	nt
COc1cc(NC2CCCCC2O)c2nc(-c3ccc(Cl)cc3)ccc2c1 (stereo unspecified)	55.3	nt	nt
CC1=NN(c2ccc(Br)cc2)C(=O)/C1=C/c1cccs1	96.0	nt	nt
Cc1ccccc1Cn1cc(/C=N/n2cnnc2)c2ccccc21	-56.8*	1.3	10.6
O=C(Nc1cccc(C(F)(F)F)c1)c1ccc2nc(-c3ccco3)c(-c3ccco3)nc2c1	65.8	nt	nt
Cc1cccc(C)c1OCc1cc(C(=O)NCC2CCCCC2)no1	-56.9*	2.4	13.4
CCCCCCSc1ccc([C@@H]2[C@H]3C(=O)N(CC)C(=O)[C@H]3[C@]3(C(=O)OC)CCCN23)cc1	-224.6*	5.4	13.3
CC(C(O)c1ccc(O)cc1)N1CCC(Cc2ccccc2)CC1 (stereo unspecified)	1.8	nt	nt
COc1cccc(-c2sc3ccc(OC)cc3c2-c2ccc(OCCN(C)C)cc2)c1	75.4	nt	nt
COc1cc(/C=C2/C(=O)N(c3ccccc3)N=C2C)ccc1OS(=O)(=O)c1ccccc1	95.0	nt	nt
SMILES	Apaf1 activ	Rh110 interf act	Apaf-1 act conf2
COc1ccc(CCNC(=O)CSc2nnc(C(C)N(C)C)n2Cc2ccccc2)cc1OC (stereo unspecified)	-60.4*	21.7	14.8
C[N+]1(C)CCC(=C2c3ccccc3CC(=O)c3sccc32)CC1	57.3	nt	nt
Cc1ccnc2c1ccc1c(C)ccnc12	44.5	nt	nt
C[C@H](CO)N1C[C@H](C)[C@@H](CN(C)Cc2ccc(Cl)c(Cl)c2)Oc2c(NC(=O)CCC(F)(F)F)cccc2C1=O	46.1	nt	nt
CCOC(=O)N1CCN(c2cc(NCCC(=O)O)c3c4c(onc24)-c2ccccc2C3=O)CC1	75.2	nt	nt
CCOc1ccccc1OCCC(=O)NNC(=O)Cn1nc(C)cc1C	-81.5*	5.4	9.4
C#CCOCCOCCOCCNc1nc(N2CCN(C(=O)CCCCCCCCCCNC(=O)Cn3cc(C[C@@H](C)O)nn3)CC2)nc(N2CCN(C(=O)CCCCCCCCCCNC(=O)[C@H](CCCN=C(N)N)n3cc(C[C@@H](C)CC)nn3)CC2)n1	62.0	nt	nt
COc1ccc(CCN2C(=O)C3C4CC(C5C(C(=O)NN)=NOC45)C3C2=O)cc1OC (stereo unspecified)	-311.6*	11.6	12.6
CCn1c2ccccc2c2nnc(SCC(=O)c3c(N)n(C)c(=O)n(C)c3=O)nc21	54.0	nt	nt
CC(C)Oc1ccc(C2NC(=O)c3ccccc3O2)cc1 (stereo unspecified)	-97.8*	1.4	2.5
Cc1ccc(NC(=O)CN2C(=O)S/C(=C/c3ccc(-c4cc(C(=O)O)ccc4C)o3)C2=O)cc1C	41.6	nt	nt
COC(=O)c1ccc(COC(=O)CCS(=O)(=O)c2ccc(C)cc2)cc1	-52.7*	6.5	13.9
C/C(=N\NC(=O)Cc1cc(=O)[nH][nH]1)c1cccc([N+](=O)[O-])c1	51.4	nt	nt
CCC(CO)Oc1cc(NCc2ccccc2OC)c2ncn(C(C)C)c2c1 (stereo unspecified)	60.6	nt	nt
COc1ccc2noc3c2c1C(=O)c1ccccc1-3	77.7	nt	nt
COC(=O)c1ccc(NC(=O)c2ccc(NC(=O)c3ccco3)cc2)cc1	43.8	nt	nt
CC(C)c1nc(SCC(=O)c2c[nH]c3ccccc23)n[nH]1	-41.2*	0.6	5.8
CC1(OC(=O)C2CCCC2)C(=O)C=C2C=C(c3ccsc3)N(CCCCO)C=C2C1=O (stereo unspecified)	54.2	nt	nt
CCOC(=O)c1cc(-c2ccc(/C=C3/C(=O)N(c4ccc(C(=O)O)cc4)N=C3C)o2)ccc1Cl	50.0	nt	nt
Oc1ccc(C=Nc2cccc3ccccc23)c(O)c1	81.1	nt	nt
CCc1cc2c(=O)nc3n(c2s1)Cc1ccccc1/C3=C(/O)c1cccc([N+](=O)[O-])c1	-198.2*	-0.3	23.9
CCS(=O)(=O)c1nc(S(=O)(=O)c2ccc(Cl)cc2)c(N2CCc3ccccc3C2)s1	-406.2*	-1.6	11.0
Cc1c(CCOC(=O)C2C3CC4CC(C3)CC2C4)sc[n+]1CC(=O)c1ccc(Br)cc1 (stereo unspecified)	50.2	nt	nt
Cc1ccc(S(=O)(=O)N(C)c2ccccc2C(=O)NC2CCCC2)cc1	-58.6*	4.0	14.2
CC12CC3CC(C)(C1)CC(N)(C3)C2	-11.0	nt	nt
SMILES	Apaf1 activ	Rh110 interf act	Apaf-1 act conf2
COCCCNC(=O)c1c(N)n(-c2ccccc2)c2nc3ccccc3nc12	83.6	nt	nt
Cc1ccc(/C=N/NC(=O)CNC(=O)c2ccc(S(=O)(=O)N3CCCC3)cc2)o1	-522.0*	11.1	7.7
CCC(COC)Oc1cc(NCc2ccccc2)c2ncn(C(C)C)c2c1 (stereo unspecified)	97.2	nt	nt
O=C(O)CCNc1cc(N2CCN(C(=O)c3ccco3)CC2)c2noc3c2c1C(=O)c1ccccc1-3	81.3	nt	nt
O=C(Nc1ccc(OC(F)F)c(Cl)c1)[C@@H]1CCCN1C(=O)c1cccs1	92.3	nt	nt
CCN(CC)CCN(C(=O)c1ccc2c(c1)CCCC2)c1nc2cc(OC)c(OC)cc2s1	47.5	nt	nt
COc1ccc(C(CC(=O)c2ccc(O)cc2)S(=O)(=O)c2ccc(C)cc2)cc1 (stereo unspecified)	-63.9*	-4.3	5.9
CN1CCN(C2Cc3cc(F)ccc3Sc3ccc(Cl)cc32)CC1 (stereo unspecified)	-77.7*	7.4	6.8
CC(C)N1CCc2c(sc(NC(=O)c3ccc(S(=O)(=O)N4CCc5ccccc54)cc3)c2C(N)=O)C1	45.6	nt	nt
Cc1cccc(/C=N/NC(=O)C(C)Nc2cccc3ccccc23)n1 (stereo unspecified)	90.9	nt	nt
COc1cc2nc(N3CCNCC3)nc(N)c2cc1OC	60.7	nt	nt
O=C1CCCC/C1=C\Nc1ccc(Cl)cn1	-72.8*	9.3	16.8
Cc1ccc(S(=O)(=O)NC(=O)Nc2ccc(N(C)C)cc2)cc1	57.0	nt	nt
CNS(=O)(=O)Cc1ccc2[nH]cc(CCN(C)C)c2c1	0.8	nt	nt
CC(Oc1ccc(Br)cc1)C(=O)NCC(C)(C)N1CCOCC1 (stereo unspecified)	47.4	nt	nt
